Assay results as given in ChEMBL document CHEMBL3421574, “Discovery of Potent Inhibitors of Schistosoma mansoni NAD⁺ Catabolizing Enzyme” (J Med Chem, 2015).
Activity calls are given as the source filed them. No cut-off for these calls is given here.

Assays:
[1] = biological target: ADP-ribosyl cyclase/cyclic ADP-ribose hydrolase 1 (Homo sapiens) (UniProt P28907); test: Inhibition of human CD38 at 100 uM by HPLC analysis relative to control
In short: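 Human CD38 with inhibitor at 100 µM, given as percent inhibition. Enzyme activity is measured by HPLC at 20 µM NAD+: isocratic C18 separation (10 mM ammonium phosphate pH 5.5, 1.2% (v/v) acetonitrile, 1 mL/min) with detection at 260 nm, plus radiodetection when [14C]NAD+ is added.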

[2] = Inhibition of recombinant Schistosoma mansoni NACE using 1, N6-etheno NAD+ as substrate by fluorometric analysis
In short: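 Continuous fluorometric read of recombinant SmNACE turning over ε-NAD+ to ε-ADP-ribose (ex 310 nm, em 410 nm), at 37 °C in 10 mM potassium phosphate pH 7.4 with 0.05% (w/v) emulphogen. Initial rates are taken at 6 inhibitor concentrations. IC50 comes from non-linear regression of residual activity against log[inhibitor]. Values are means of three independent determinations.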

[3] = Selectivity ratio of IC50 for human CD38 to IC50 for recombinant Schistosoma mansoni NACE
Schistosoma mansoni [4] = test: Competitive inhibition of recombinant Schistosoma mansoni NACE by Dixon plot analysis in presence of 1, N6-etheno NAD+
In short: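 Recombinant SmNACE with ε-NAD+ in 10 mM potassium phosphate pH 7.4, 0.05% (w/v) emulphogen, 37 °C. Initial rates are followed fluorometrically as ε-ADP-ribose appears (ex 310 nm, em 410 nm). Three fixed inhibitor concentrations are each combined with ε-NAD+ at 20, 50 and 100 µM, and 1/v is plotted against [I] (Dixon) to assign the inhibition type.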

[5] = biological target: T1, ADP-ribosyl cyclase/cyclic ADP-ribose hydrolase 1 (Homo sapiens, UniProt P28907); test: Inhibition of human CD38 by HPLC analysis
T1 sequence (P28907 whole entry): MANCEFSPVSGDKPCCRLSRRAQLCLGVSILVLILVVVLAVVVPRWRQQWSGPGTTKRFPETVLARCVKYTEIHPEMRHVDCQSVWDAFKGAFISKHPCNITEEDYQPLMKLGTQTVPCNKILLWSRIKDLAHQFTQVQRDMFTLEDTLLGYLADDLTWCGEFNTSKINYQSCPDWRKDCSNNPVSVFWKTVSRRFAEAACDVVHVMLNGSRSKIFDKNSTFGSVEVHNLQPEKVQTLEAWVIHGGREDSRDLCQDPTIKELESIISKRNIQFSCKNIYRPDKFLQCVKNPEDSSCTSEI

Schistosoma mansoni [6] = test: Inhibition of recombinant Schistosoma mansoni NACE using 1, N6-etheno NAD+ as substrate at 100 uM by fluorometric analysis relative to control
In short: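 Single-point screen at 100 µM inhibitor against recombinant SmNACE with ε-NAD+ substrate. Initial-rate fluorescence of ε-ADP-ribose is read (ex 310 nm, em 410 nm) at 37 °C in 10 mM potassium phosphate pH 7.4 with 0.05% (w/v) emulphogen, and expressed as percent inhibition.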

Schistosoma mansoni [7] = test: Inhibition of recombinant Schistosoma mansoni NACE using NAD+ as substrate at 100 uM by HPLC analysis relative to control
In short: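 HPLC assay for recombinant SmNACE at 20 µM NAD+ substrate, used where compounds fluoresce on their own. Inhibitor is tested at 100 µM. Products are separated isocratically on a C18 column (10 mM ammonium phosphate pH 5.5, 1.2% (v/v) acetonitrile, 1 mL/min) and detected at 260 nm. In some runs [adenosine-U-14C]NAD+ is added with radiodetection.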

| SMILES | inhibition [1] | IC50 ([2]; read-out: IC50) | also measured |
| --- | --- | --- | --- |
| COc1ccc(/C=N\NC(=O)c2ccoc2C)c(O)c1 | 0% | 0.032 µM | Ratio IC50 [3]: > 1000 |
| Cc1occc1C(=O)N/N=C\c1cccc(F)c1O | 27.2% | 0.036 µM | Inhibition type (Dixon plot) (Schistosoma mansoni [4]): Active; IC50 [5]: 26 µM |
| Cc1occc1C(=O)NNC(=O)c1cc(Cl)ccc1O | 6.7% | 0.039 µM | Inhibition type (Dixon plot) (Schistosoma mansoni [4]): Active; Ratio IC50 [3]: > 1000 |
| Cc1occc1C(=O)N/N=C\c1cccc(Cl)c1O | 66.7% | 0.15 µM | IC50 [5]: 14 µM |
| Cc1occc1C(=O)N/N=C\c1cccc(O)c1O | 0% | 8.7 µM | – |
| COc1ccccc1/C=N\N(C)C(=O)c1ccoc1C | – | 513 µM | – |
| Cc1occc1C(=O)N/N=C\c1ccc(O)c(O)c1 | – | 88 µM | Inhibition type (Dixon plot) (Schistosoma mansoni [4]): Active; IC50 [5]: 109 µM |
| Cc1occc1C(=O)N/N=C\c1cccc(C(C)(C)C)c1O | – | 105 µM | – |
| COc1ccccc1/C=N\NC(=O)c1ccoc1C | 0% | 67 µM | – |
| Cc1occc1C(=O)N/N=C\c1ccccc1 | – | 330 µM | IC50 [5]: 296 µM |
| Cc1occc1C(=O)N/N=C\c1cc(Cl)ccc1O | 0% | 0.033 µM | Ratio IC50 [3]: > 1000 |
| Cc1occc1C(=O)N(C)/N=C\c1ccccc1O | – | – | IC50 [2]: ND(Insoluble) |
| COc1ccccc1CNNC(=O)c1ccoc1C | 0% | 11.6 µM | – |
| Cc1occc1C(=O)N/N=C\c1c(O)cc(Cl)cc1Cl | 0% | 0.077 µM | Ratio IC50 [3]: > 1000 |
| COc1ccccc1CCNC(=O)c1ccoc1C | – | – | inhibition (Schistosoma mansoni [6]): 0% |
| Cc1occc1C(=O)N/N=C\c1ccccc1O | 20% | 0.13 µM | Inhibition type (Dixon plot) (Schistosoma mansoni [4]): Active; IC50 [5]: 430 µM; Ratio IC50 [3]: > 1000 |
| Cc1cccc(C(=O)NNC(=O)c2ccoc2C)c1O | – | – | IC50 [2]: ND(Insoluble) |
| Cc1occc1C(=O)NNC(=O)c1ccccc1O | 27.6% | 0.25 µM | IC50 [5]: 120 µM |
| COc1ccc(-c2nnc(-c3ccoc3C)o2)c(O)c1 | 0% | – | inhibition (Schistosoma mansoni [6]): 0% |
| Cc1occc1-c1nnc(-c2ccccc2O)o1 | 0% | – | inhibition (Schistosoma mansoni [6]): 0% |
| Cc1occc1C(=O)NNCc1ccccc1O | 0% | 12.3 µM | – |
| Cc1cccc(/C=N\NC(=O)c2ccoc2C)c1O | 0% | 59 µM | – |
| COc1cc(O)c(/C=N\NC(=O)c2ccoc2C)c(OC)c1 | 0% | 0.19 µM | – |
| O=C1c2c(O)cc(O)cc2OC(c2ccc(O)c(O)c2)C1O (racemic) | – | – | inhibition (Schistosoma mansoni [7]): > 40%; inhibition (Schistosoma mansoni [6]): > 40% |
| Cc1occc1-c1nnc(-c2cc(Cl)ccc2O)o1 | 0% | – | inhibition (Schistosoma mansoni [6]): 0% |
| C/C(=N/NC(=O)c1ccoc1C)c1ccccc1O | – | – | IC50 [2]: ND(Insoluble) |
| COc1ccc(C(=O)NNC(=O)c2ccoc2C)c(O)c1 | 6.7% | 0.074 µM | Inhibition type (Dixon plot) (Schistosoma mansoni [4]): Active; Ratio IC50 [3]: > 1000 |
| Cc1occc1C(=O)NCCc1ccccc1O | – | 131 µM | – |
| COc1ccc(O)c(/C=N\NC(=O)c2ccoc2C)c1 | 0% | 0.045 µM | Ratio IC50 [3]: > 1000 |
| COc1cc(/C=N\NC(=O)c2ccoc2C)ccc1O | – | 80 µM | IC50 [5]: 103 µM |
